Source: ChEMBL document CHEMBL4813976, “Rational drug design of benzothiazole-based derivatives as potent signal transducer and activator of transcription 3 (STAT3) signaling pathway inhibitors” (Eur J Med Chem, 2021)
pIC50, pKd: −log10 of the molar value.

Tests used:
[1] = molecular target: T1, Signal transducer and activator of transcription 3 (Homo sapiens, UniProt P40763); experiment: Inhibition of IL-6 induced STAT3 transcriptional activity in human HepG2 cells incubated for 1 hr followed by stimulation with IL-6 for 5.5 hrs by luciferase reporter gene assay; type: cell-based
Summary of the method: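 STAT3-dependent luciferase reporter assay in HepG2 cells with IL-6 stimulation; IC50 given as mean ± SD of at least three independent experiments.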

MDA-MB-468 = experiment: Antiproliferative activity against human MDA-MB-468 cells overexpressing STAT3 assessed as inhibition of cell growth incubated for 72 hrs by MTT assay; type: functional, cell-based; conditions: MDA-MB-468, 72 h
Summary of the method: (§1)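 MTT proliferation assay; MDA-MB-468 grown in DMEM/F-12 and HEL in high-glucose DMEM, each with 10% FBS and penicillin/streptomycin, at 37 °C under 5% CO₂. IC50 given as mean ± SD of at least three independent experiments.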

HEL = experiment: Antiproliferative activity against human HEL cells harboring JAK2 V617F mutant assessed as inhibition of cell growth incubated for 72 hrs by MTT assay; type: functional, cell-based; summary of the method: as §1
[2] = molecular target: T1, Signal transducer and activator of transcription 3; experiment: Displacement of 5'-FAM-GpYLPQTV-NH2 from His-tagged STAT3-SH2 domain (127 to 722 residues) (unknown origin) assessed as binding rate at 100 uM […] by fluorescence polarization assay; conditions: time 90.0 min
[3] = molecular target: T1, Signal transducer and activator of transcription 3; experiment: Displacement of 5'-FAM-GpYLPQTV-NH2 from His-tagged STAT3-SH2 domain (127 to 722 residues) (unknown origin) assessed as binding rate at 50 uM […] by fluorescence polarization assay; conditions: time 90.0 min
MDA-MB-453 = experiment: Antiproliferative activity against human MDA-MB-453 cells expressing low levels of STAT3 assessed as inhibition of cell growth incubated for 72 hrs by MTT assay; type: functional, cell-based; conditions: MDA-MB-453, 72 h
Summary of the method: (§2)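 MTT proliferation assay on MCF-7 and MDA-MB-453 cells; IC50 given as mean ± SD of at least two independent experiments.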

[4] = molecular target: T1, Signal transducer and activator of transcription 3; experiment: Displacement of 5'-FAM-GpYLPQTV-NH2 from His-tagged STAT3-SH2 domain (127 to 722 residues) (unknown origin) assessed as binding rate at 20 uM […] by fluorescence polarization assay; conditions: time 90.0 min
[5] = molecular target: T1, Signal transducer and activator of transcription 3; experiment: Binding affinity to His-tagged STAT3-SH2 domain (127 to 722 residues) (unknown origin) by surface plasmon resonance analysis
Summary of the method: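 SPR on a Biacore T200 with STAT3 SH2 domain. Analytes were run as concentration series, and KD was taken as the equilibrium constant.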

MCF7 = experiment: Antiproliferative activity against human MCF7 cells expressing low levels of STAT3 assessed as inhibition of cell growth incubated for 72 hrs by MTT assay; type: functional, cell-based; conditions: MCF7, 72 h; summary of the method: as §2

T1 sequence (P40763 whole entry): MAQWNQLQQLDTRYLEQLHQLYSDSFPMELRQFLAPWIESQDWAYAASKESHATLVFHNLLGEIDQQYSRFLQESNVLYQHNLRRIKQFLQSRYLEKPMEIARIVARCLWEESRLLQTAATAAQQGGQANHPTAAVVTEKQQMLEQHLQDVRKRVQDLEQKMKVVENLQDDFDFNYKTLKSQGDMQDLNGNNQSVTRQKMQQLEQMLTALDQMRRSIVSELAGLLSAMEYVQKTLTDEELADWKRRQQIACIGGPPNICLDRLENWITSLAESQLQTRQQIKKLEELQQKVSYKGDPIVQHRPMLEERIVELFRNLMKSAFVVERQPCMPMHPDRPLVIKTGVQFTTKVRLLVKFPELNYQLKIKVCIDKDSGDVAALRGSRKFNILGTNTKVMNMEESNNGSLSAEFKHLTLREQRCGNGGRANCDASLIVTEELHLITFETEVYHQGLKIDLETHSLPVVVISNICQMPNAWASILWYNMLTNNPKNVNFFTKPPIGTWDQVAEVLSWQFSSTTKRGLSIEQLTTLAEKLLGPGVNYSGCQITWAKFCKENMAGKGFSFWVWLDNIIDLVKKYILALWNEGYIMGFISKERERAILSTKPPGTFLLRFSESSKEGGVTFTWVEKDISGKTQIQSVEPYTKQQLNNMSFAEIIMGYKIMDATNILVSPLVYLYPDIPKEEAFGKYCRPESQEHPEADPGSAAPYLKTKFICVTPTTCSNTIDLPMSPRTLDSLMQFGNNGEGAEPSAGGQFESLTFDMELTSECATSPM

Compound | pIC50 [1] | pIC50 (MDA-MB-468) | pIC50 (HEL) | also measured
CCCC(C)Oc1ccc(C(=O)Nc2ccc3nc(SCC(=O)N[C@@H](C)c4ccccc4)sc3c2)cc1Br (stereo partly drawn) | 5.67 |  |  | 
N#CC[C@H](C1CCCC1)n1cc(-c2ncnc3[nH]ccc23)cn1 [RUXOLITINIB] |  | < 4.70 | 5.85 | 
CCCC(C)Oc1ccc(C(=O)Nc2ccc3nc(SCC(=O)N[C@@H](C)c4ccccc4)sc3c2)c(Cl)c1 (stereo partly drawn) | 5.87 |  |  | 
COc1ccc([C@H](C)NC(=O)CNc2nc3ccc(NC(=O)c4ccc(OC)c(C)c4OC)cc3s2)cc1 | 5.83 |  |  | 
CCCC(C)Oc1ccc(C(=O)Nc2ccc3nc(SCC(=O)N[C@@H](C)c4ccccc4)sc3c2)cc1C(F)(F)F (stereo partly drawn) | < 5.00 |  |  | 
CCCC(C)Oc1ccc(C(=O)Nc2ccc3nc(SCC(=O)N[C@@H](C)c4ccccc4)sc3c2)c(F)c1 (stereo partly drawn) | < 5.00 |  |  | 
CCCC(C)Oc1ccc(C(=O)Nc2ccc3nc(SCC(=O)N[C@@H](C)c4ccccc4)sc3c2)cc1OC (stereo partly drawn) | 5.85 |  |  | 
CCCC(C)Oc1ccc(C(=O)Nc2ccc3nc(SCC(=O)N[C@@H](C)c4ccccc4)sc3c2)cc1F (stereo partly drawn) | < 5.00 |  |  | 
Cc1cc(Nc2nc(N[C@@H](C)c3ncc(F)cn3)ncc2Cl)[nH]n1 [AZD-1480] |  | 5.23 | 6.14 | 
CCCC(C)Oc1ccc(C(=O)Nc2ccc3nc(SCC(=O)N[C@@H](C)c4ccccc4)sc3c2)c(F)c1F (stereo partly drawn) | < 5.00 |  |  | 
CCCC(C)Oc1ccc(C(=O)Nc2ccc3nc(SCC(=O)N[C@@H](C)c4ccccc4)sc3c2)c(OC)c1 (stereo partly drawn) | 5.66 |  |  | 
CCCC(C)Oc1ccc(C(=O)Nc2ccc3nc(SCC(=O)N[C@@H](C)c4ccccc4)sc3c2)c(C)c1 (stereo partly drawn) | 5.57 |  |  | 
CCCC(C)Oc1ccc(C(=O)Nc2ccc3nc(SCC(=O)N[C@@H](C)c4ccccc4)sc3c2)cc1C (stereo partly drawn) | 6.02 | 6.14 | < 5.00 | 
CCCC(C)Oc1ccc(C(=O)Nc2ccc3nc(SCC(=O)N[C@@H](C)c4ccccc4)sc3c2)cc1 (stereo partly drawn) |  | 5.66 | < 5.00 | pIC50 ([1]; hepg2): 5.80
CCCC(C)Oc1ccc(C(=O)Nc2ccc3nc(SCC(=O)N[C@@H](C)c4ccccc4)sc3c2)cc1Cl (stereo partly drawn) | < 5.00 |  |  | 
CCC[C@@H](C)Oc1ccc(C(=O)Nc2ccc3nc(SCC(=O)N[C@@H](C)c4ccccc4)sc3c2)cc1C | 6.05 |  |  | 
O=[N+]([O-])c1ccc2c(c1)S(=O)(=O)C=C2 |  |  | 5.80 | Activity [2]: 95%; Activity [3]: 71.1%; pIC50 (MDA-MB-453): 5.36; Activity [4]: 62.3%; pKd [5]: 5.82; pIC50 (MCF7): 5.77
CCC[C@H](C)Oc1ccc(C(=O)Nc2ccc3nc(SCC(=O)N[C@@H](C)c4ccccc4)sc3c2)cc1C | 5.92 |  |  | 
CCCC(C)Oc1ccc(C(=O)Nc2ccc3nc(SCC(=O)N[C@@H](C)c4ccccc4)sc3c2)cc1CC (stereo partly drawn) | < 5.00 |  |  | 
CCCC(C)Oc1ccc(C(=O)Nc2ccc3nc(SCC(=O)N[C@@H](C)c4ccccc4)sc3c2)cc1C#N (stereo partly drawn) | < 5.00 |  |  | 
COc1ccc([C@H](C)NC(=O)CSc2nc3ccc(NC(=O)c4ccc(OCCN5CCCC5)c(C)c4OC)cc3s2)cc1 | 5.99 | 5.47 | 4.98 | 
COc1ccc([C@H](C)NC(=O)COc2nc3ccc(NC(=O)c4ccc(OC)c(C)c4OC)cc3s2)cc1 | 5.05 |  |  | 
CCCc1cc(C(=O)Nc2ccc3nc(SCC(=O)N[C@@H](C)c4ccccc4)sc3c2)ccc1OC(C)CCC (stereo partly drawn) | < 5.00 |  |  | 

Second part, led by results:

pIC50 [1] | pIC50 (MDA-MB-468) | Compound | pIC50 (HEL) | also measured
6.70 | 5.69 | COc1ccc([C@H](C)NC(=O)CSc2nc3ccc(NC(=O)c4ccc(OCC(C)C)c(C)c4OC)cc3s2)cc1 | 5.69 | 
6.62 | 5.75 | COc1ccc([C@H](C)NC(=O)CSc2nc3ccc(NC(=O)c4ccc(OCCN5CCOCC5)c(C)c4OC)cc3s2)cc1 | 5.47 | 
6.34 | 6.09 | CCCC(C)Oc1ccc(C(=O)Nc2ccc3nc(SCC(=O)N[C@@H](C)c4ccccc4)sc3c2)c(C)c1C (stereo partly drawn) | 6.03 | 
6.66 | 5.74 | COc1ccc([C@H](C)NC(=O)CSc2nc3ccc(NC(=O)c4ccc(OC(C)C)c(C)c4OC)cc3s2)cc1 | 5.89 | 
6.82 | 5.65 | CCCC(C)Oc1ccc(C(=O)Nc2ccc3nc(SCC(=O)N[C@@H](C)c4cccc(O)c4)sc3c2)c(OC)c1C (stereo partly drawn) | 6.21 | 
6.77 | 6.23 | CCCC(C)Oc1ccc(C(=O)Nc2ccc3nc(SCC(=O)N[C@@H](C)c4ccccc4O)sc3c2)c(OC)c1C (stereo partly drawn) | 6.01 | 
6.92 | 5.69 | COc1ccc([C@H](C)NC(=O)CSc2nc3ccc(NC(=O)c4ccc(OC)c(C)c4OC)cc3s2)cc1 | 5.87 | 
6.57 | 6.30 | CCCC(C)Oc1ccc(C(=O)Nc2ccc3nc(SCC(=O)N[C@@H](C)c4cccc(OC)c4)sc3c2)c(OC)c1C (stereo partly drawn) | 6.06 | 
7.01 | 6.14 | NS(=O)(=O)c1cccc2c1C(=O)c1cccc(O)c1C2=O | 5.84 | 
6.59 | 5.94 | COCCOc1ccc(C(=O)Nc2ccc3nc(SCC(=O)N[C@@H](C)c4ccc(OC)cc4)sc3c2)c(OC)c1C | 5.84 | 
6.70 | 6.15 | CCCC(C)Oc1ccc(C(=O)Nc2ccc3nc(SCC(=O)N[C@@H](C)c4ccc(O)cc4)sc3c2)c(OC)c1C (stereo partly drawn) | 6.17 | 
6.28 | 5.18 | COc1ccc([C@H](C)NC(=O)CSc2nc3ccc(NC(=O)c4ccc(OCCN(C)C)c(C)c4OC)cc3s2)cc1 | 5.30 | 
